Key:
Rattus norvegicus [1] = assay: Area under curve was evaluated in rat plasma when administered perorally at a dose of 100 mg/kg for infinite hours; type: ADME, organism-based; parameters: time infinity, dose 100 mg/kg, route oral; conditions: in vivo, po
Procedure, shortened: (§1)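 Male Fischer 344 rats were dosed at 10 mg/kg iv, 10 mg/kg ip, or 10 or 100 mg/kg po, with five rats per route and dose. One rat was sampled for blood and brain at each time: 0.25, 0.5, 1, 2 and 4 h after iv/ip, and 0.5, 1, 2, 4 and 6 h after po. Plasma and brain homogenates were derivatized, extracted and quantified by negative-ion chemical ionization GCMS (LOQ 100 pg/mL plasma, 1 ng/g brain).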

in vivo [2] = conditions: brain, ip, 10 mg/kg
[3] = Time of maximum concentration achieved in rat plasma when administered perorally at a dose of 100 mg/kg; type: ADME, organism-based; parameters: dose 100 mg/kg, route oral; conditions: po
Procedure, shortened: (§2)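 Male Fischer 344 rats dosed iv or ip at 10 mg/kg, or orally at 10 or 100 mg/kg; five rats per route and dose. Blood and brain taken from one rat per time point (0.25, 0.5, 1, 2, 4 h after iv/ip; 0.5, 1, 2, 4, 6 h after po). Plasma and brain homogenates derivatized, extracted, assayed by negative-ion chemical ionization GCMS (LOQ 100 pg/mL plasma, 1 ng/g brain).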

[4] = Half-life in rat brain when administered intraperitoneally at a dose of 10 mg/kg; type: ADME, organism-based; parameters: dose 10 mg/kg, route intraperitoneal; conditions: ip
[5] = Brain concentration after 0.5 h at a dose of 100 mg/kg when administered perorally; conditions: po
[6] = Time of maximum concentration achieved in rat brain when administered intravenously at a dose of 10 mg/kg; type: ADME, organism-based; parameters: dose 10 mg/kg, route intravenous; conditions: iv; procedure, shortened: as §2
[7] = Brain concentration after 6 hr at a dose of 10 mg/kg when administered perorally; conditions: po
Rattus norvegicus [8] = assay: Area under curve was evaluated in rat brain when administered intraperitoneally at a dose of 10 mg/kg for 4 or 6 hours; type: ADME, organism-based; parameters: dose 10 mg/kg, route intraperitoneal; conditions: in vivo, ip
[9] = Brain concentration after 1 hr at a dose of 100 mg/kg when administered perorally; conditions: po
[10] = Binding affinity for Group II Metabotropic glutamate receptor was measured using [3H]glutamate in rat forebrain membranes; type: cell membranes, Membrane
Procedure, shortened: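 ACPD-sensitive [³H]glutamate binding to group II mGluRs in rat forebrain membranes, reported as IC50. Most values are single-point determinations; others are averages of two or three determinations. Values in parentheses are percent radioligand displacement at 1 μM.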

Rattus norvegicus [11] = assay: Area under curve was evaluated in rat plasma when administered intravenously at a dose of 10 mg/kg for infinite hours; type: ADME, organism-based; parameters: time infinity, dose 10 mg/kg, route intravenous; conditions: in vivo, iv; procedure, shortened: as §1
[12] = Plasma concentration after 2 hr at a dose of 100 mg/kg when administered perorally; conditions: po
in vivo [13] = conditions: plasma, iv, 10 mg/kg
Rattus norvegicus [14] = assay: Area under curve was evaluated in rat plasma when administered perorally at a dose of 10 mg/kg for infinite hours; type: ADME, organism-based; parameters: time infinity, dose 10 mg/kg, route oral; conditions: in vivo, po; procedure, shortened: as §1
[15] = Time of maximum concentration achieved in rat brain when administered perorally at a dose of 10 mg/kg; type: ADME, organism-based; parameters: dose 10 mg/kg, route oral; conditions: po; procedure, shortened: as §2
[16] = Plasma concentration after 2 hr at a dose of 10 mg/kg when administered intraperitoneally; conditions: ip
Rattus norvegicus [17] = assay: Bioavailability was evaluated in rat plasma when administered intravenously at a dose of 10 mg/kg; <Tr>; type: ADME, organism-based; conditions: in vivo, iv
[18] = Brain concentration after 2 hr at a dose of 10 mg/kg when administered intraperitoneally; conditions: ip
[19] = Plasma concentration after 4 hr at a dose of 100 mg/kg when administered perorally; conditions: po
[20] = Brain concentration after 0.5 h at a dose of 10 mg/kg when administered intraperitoneally; conditions: ip
in vivo [21] = conditions: plasma, ip, 10 mg/kg
[22] = Brain concentration after 4 hr at a dose of 10 mg/kg when administered perorally; conditions: po
[23] = Maximum concentration achieved in rat plasma when administered intraperitoneally at a dose of 10 mg/kg; type: ADME, organism-based; parameters: dose 10 mg/kg, route intraperitoneal; conditions: ip; procedure, shortened: as §2
Rattus norvegicus [24] = assay: Area under curve was evaluated in rat plasma when administered intraperitoneally at a dose of 10 mg/kg for 4 or 6 hours; type: ADME, organism-based; parameters: dose 10 mg/kg, route intraperitoneal; conditions: in vivo, ip; procedure, shortened: as §1
[25] = Plasma concentration after 6 hr at a dose of 100 mg/kg when administered perorally; conditions: po
[26] = Brain concentration after 4 hr at a dose of 10 mg/kg when administered intraperitoneally; conditions: ip
Rattus norvegicus [27] = assay: Bioavailability was evaluated in rat plasma when administered intraperitoneally at a dose of 10 mg/kg; type: ADME, organism-based; conditions: in vivo, ip
[28] = Plasma concentration after 1 hr at a dose of 10 mg/kg when administered perorally; conditions: po
[29] = Clearance rate in rat plasma when administered intravenously at a dose of 10 mg/kg; type: ADME, organism-based; parameters: dose 10 mg/kg, route intravenous; conditions: iv, read-out: Clp (converted); procedure, shortened: as §1
[30] = Brain concentration after 4 hr at a dose of 10 mg/kg when administered intravenously; conditions: iv
[31] = Plasma concentration after 6 hr at a dose of 10 mg/kg when administered perorally; conditions: po
[32] = Time of maximum concentration achieved in rat brain when administered perorally at a dose of 100 mg/kg; type: ADME, organism-based; parameters: dose 100 mg/kg, route oral; conditions: po; procedure, shortened: as §2
[33] = Half-life in rat brain when administered intravenously at a dose of 10 mg/kg; type: ADME, organism-based; parameters: dose 10 mg/kg, route intravenous; conditions: iv
[34] = Plasma concentration after 0.5 hr at a dose of 10 mg/kg when administered perorally; conditions: po
[35] = Maximum concentration achieved in rat plasma when administered perorally at a dose of 100 mg/kg; type: ADME, organism-based; parameters: dose 100 mg/kg, route oral; conditions: po; procedure, shortened: as §2
[36] = Half-life in rat plasma when administered perorally at a dose of 10 mg/kg; type: ADME, organism-based; parameters: dose 10 mg/kg, route oral; conditions: po; procedure, shortened: as §1
[37] = Plasma concentration after 4 hr at a dose of 10 mg/kg when administered intravenously; conditions: iv
[38] = Brain concentration after 0.5 hr at a dose of 10 mg/kg when administered intravenously; conditions: iv
[39] = Bioavailability in rat (dose 10 mg/kg p.o.); type: ADME, organism-based; conditions: in vivo, po
[40] = Plasma concentration after 1 hr at a dose of 10 mg/kg when administered intraperitoneally; conditions: ip
[41] = Maximum concentration achieved in rat brain when administered perorally at a dose of 10 mg/kg; type: ADME, organism-based; parameters: dose 10 mg/kg, route oral; conditions: po; procedure, shortened: as §2
[42] = Maximum concentration achieved in rat brain when administered intravenously at a dose of 10 mg/kg; type: ADME, organism-based; parameters: dose 10 mg/kg, route intravenous; conditions: iv; procedure, shortened: as §2
in vivo [43] = conditions: brain, iv, 10 mg/kg
Rattus norvegicus [44] = assay: Area under curve was evaluated in rat brain when administered perorally at a dose of 100 mg/kg for 4 or 6 hours; type: ADME, organism-based; parameters: dose 100 mg/kg, route oral; conditions: in vivo, po
[45] = Maximum concentration achieved in rat brain when administered perorally at a dose of 100 mg/kg; type: ADME, organism-based; parameters: dose 100 mg/kg, route oral; conditions: po; procedure, shortened: as §2
[46] = Brain concentration after 1 hr at a dose of 10 mg/kg when administered perorally; conditions: po
[47] = Clearance rate in rat plasma when administered intraperitoneally at a dose of 10 mg/kg; type: ADME, organism-based; parameters: dose 10 mg/kg, route intraperitoneal; conditions: ip, read-out: Clp (converted); procedure, shortened: as §1
[48] = Plasma concentration after 1 hr at a dose of 100 mg/kg when administered perorally; conditions: po
[49] = Brain concentration after 4 hr at a dose of 100 mg/kg when administered perorally; conditions: po

AUC (Rattus norvegicus [1]): 1660 ng·h/mL
concentration at 0.25 h (in vivo [2]): 211 ng/g
Tmax [3]: 1 h
half-life [4]: 4.75 h
concentration at 0.5 h [5]: 5.1 ng/g
Tmax [6]: 0.5 h
concentration at 6 h [7]: 4.8 ng/g
AUC (Rattus norvegicus [8]): 774 ng·h/mL
concentration at 1 h [9]: 16.4 ng/g
IC50 [10]: 2.9 nM
AUC (Rattus norvegicus [11]): 8400 ng·h/mL
concentration at 2 h [12]: 420 ng/mL
concentration at 0.25 h (in vivo [13]): 12000 ng/mL
AUC (Rattus norvegicus [14]): 284 ng·h/mL
Tmax [15]: 4 h
concentration at 2 h [16]: 1120 ng/mL
Bioavailabiility (Rattus norvegicus [17]): <Tr>
concentration at 2 h [18]: 202 ng/g
concentration at 4 h [19]: 95.5 ng/mL
concentration at 0.5 h [20]: 246 ng/g
concentration at 0.25 h (in vivo [21]): 14300 ng/mL
concentration at 4 h [22]: 7.4 ng/g
Cmax [23]: 14300 ng/mL
AUC (Rattus norvegicus [24]): 12700 ng·h/mL
concentration at 6 h [25]: 102 ng/mL
concentration at 4 h [26]: 149 ng/g
Bioavailabiility (Rattus norvegicus [27]): 152%
concentration at 1 h [28]: 48.3 ng/mL
clearance [29]: 19.8 mL/min/kg
concentration at 4 h [30]: 145 ng/g
concentration at 6 h [31]: 17.5 ng/mL
Tmax [32]: 6 h
half-life [33]: 5.43 h
concentration at 0.5 h [34]: 64.1 ng/mL
Cmax [35]: 475 ng/mL
half-life [36]: 2.64 h
concentration at 4 h [37]: 35.9 ng/mL
concentration at 0.5 h [38]: 243 ng/g
F [39]: 2%
bioavailability [39]: 3.4%
concentration at 1 h [40]: 4570 ng/mL
Cmax [41]: 7.4 ng/g
Cmax [42]: 243 ng/g
concentration at 0.25 h (in vivo [43]): 234 ng/g
AUC (Rattus norvegicus [44]): 120 ng·h/mL
Cmax [45]: 30 ng/g
concentration at 1 h [46]: 2.1 ng/g
CL/F [47]: 13 mL/min/kg
concentration at 1 h [48]: 475 ng/mL
concentration at 4 h [49]: 20.1 ng/g
Structure (SMILES): N[C@](CC1c2ccccc2Oc2ccccc21)(C(=O)O)[C@H]1C[C@@H]1C(=O)O
